Experimental data published in ChEMBL document CHEMBL4819098, “Novel 1,2,4-triazine-quinoline hybrids: The privileged scaffolds as potent multi-target inhibitors of LPS-induced inflammatory response via dual COX-2 and 15-LOX inhibition” (Eur J Med Chem, 2021).

Key:
[1] = Inhibition of soybean 15-LOX; parameters: species or system Glycine max
How it was run: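 Soybean 15-LOX run with a lipoxygenase inhibitor screening kit according to the manufacturer's instructions. IC50 values reported.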

[2] = target: T1, Prostaglandin G/H synthase 1 (Ovis aries, UniProt P05979); test: Inhibition of ovine COX-1
T1 sequence (P05979 whole entry): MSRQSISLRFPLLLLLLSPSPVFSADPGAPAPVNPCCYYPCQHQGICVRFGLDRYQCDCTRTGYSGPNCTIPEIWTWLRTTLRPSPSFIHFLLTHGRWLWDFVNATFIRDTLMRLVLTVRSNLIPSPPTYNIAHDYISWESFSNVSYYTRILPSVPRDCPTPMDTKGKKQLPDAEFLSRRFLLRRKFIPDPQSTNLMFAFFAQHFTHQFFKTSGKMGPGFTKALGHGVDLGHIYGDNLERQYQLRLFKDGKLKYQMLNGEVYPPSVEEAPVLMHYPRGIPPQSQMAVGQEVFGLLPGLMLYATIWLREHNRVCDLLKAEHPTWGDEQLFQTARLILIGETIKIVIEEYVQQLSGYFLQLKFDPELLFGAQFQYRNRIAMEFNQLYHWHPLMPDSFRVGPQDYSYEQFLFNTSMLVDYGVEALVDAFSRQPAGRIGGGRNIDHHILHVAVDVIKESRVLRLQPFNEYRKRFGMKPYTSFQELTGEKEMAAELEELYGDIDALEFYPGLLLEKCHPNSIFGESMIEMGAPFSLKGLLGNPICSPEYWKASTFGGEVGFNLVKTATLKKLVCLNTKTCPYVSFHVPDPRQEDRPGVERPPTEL
How it was run: (§1)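 Enzyme kit assay with ovine COX-1 and human recombinant COX-2. IC50 determined from three replicates. Selectivity index taken as IC50(COX-1)/IC50(COX-2).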

[3] = target: T2, Prostaglandin G/H synthase 2 (Homo sapiens, UniProt P35354); test: Inhibition of human recombinant COX-2; how it was run: as §1
T2 sequence (P35354 whole entry): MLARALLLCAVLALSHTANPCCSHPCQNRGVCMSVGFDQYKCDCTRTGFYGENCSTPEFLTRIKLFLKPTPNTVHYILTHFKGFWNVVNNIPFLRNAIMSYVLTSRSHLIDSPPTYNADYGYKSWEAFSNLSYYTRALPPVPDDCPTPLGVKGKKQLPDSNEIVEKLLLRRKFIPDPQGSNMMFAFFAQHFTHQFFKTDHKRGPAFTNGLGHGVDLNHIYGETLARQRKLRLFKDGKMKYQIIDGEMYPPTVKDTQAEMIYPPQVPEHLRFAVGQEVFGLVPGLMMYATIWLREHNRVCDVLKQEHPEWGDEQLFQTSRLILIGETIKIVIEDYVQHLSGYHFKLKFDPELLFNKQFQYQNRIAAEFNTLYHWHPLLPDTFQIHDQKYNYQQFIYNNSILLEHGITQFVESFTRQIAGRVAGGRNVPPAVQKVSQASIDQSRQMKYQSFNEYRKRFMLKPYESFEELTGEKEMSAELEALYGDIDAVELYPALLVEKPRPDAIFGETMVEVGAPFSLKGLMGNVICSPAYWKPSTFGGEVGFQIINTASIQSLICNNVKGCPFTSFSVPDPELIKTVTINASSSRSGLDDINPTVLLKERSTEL

[4] = target: T1, Prostaglandin G/H synthase 1; test: Inhibition of ovine COX-1 using arachidonic acid as substrate preincubated with enzyme for 5 mins followed by substrate addition by colorimetric analysis
[5] = target: T2, Prostaglandin G/H synthase 2; test: Inhibition of human recombinant COX-2 using arachidonic acid as substrate preincubated with enzyme for 5 mins followed by substrate addition by colorimetric analysis
[6] = Selectivity index, ratio of IC50 for ovine COX-1 to IC50 for human recombinant COX-2; how it was run: as §1
[7] = Inhibition of soybean 15-LOX using arachidonic acid or linolenic acid as substrate in presence of hydrogen peroxide incubated for 5 mins by colorimetric analysis; parameters: species or system Glycine max
[8] = test system: RAW264.7; test: Inhibition of LPS-induced NO production in mouse RAW264.7 cells preincubated for 2 hrs followed by LPS stimulation and measured after 20 hrs by DAF-FM based fluorescence analysis; format: functional, cell-based
[9] = test system: RAW264.7; test: Antioxidant activity in mouse RAW264.7 cells assessed as inhibition of LPS-induced intracellular ROS production preincubated for 2 hrs followed by LPS stimulation and measured after 20 hrs by DCFH-DA staining based fluorescence analysis; format: functional, cell-based
[10] = test system: RAW264.7; test: Inhibition of LPS-induced TNFalpha production in mouse RAW264.7 cells preincubated for 2 hrs followed by LPS stimulation and measured after 20 hrs by ELISA; format: functional, cell-based
[11] = test system: RAW264.7; test: Inhibition of LPS-induced IL-6 production in mouse RAW264.7 cells preincubated for 2 hrs followed by LPS stimulation and measured after 20 hrs by ELISA; format: functional, cell-based
[12] = test system: RAW264.7; test: Inhibition of LPS-induced 15(S)-HETE production in mouse RAW264.7 cells preincubated for 2 hrs followed by LPS stimulation and measured after 20 hrs by ELISA; format: functional, cell-based
[13] = target: T3, Prostaglandin G/H synthase 2 (Homo sapiens) (UniProt P35354); test: Potency index, ratio of diclofenac sodium IC50 to test compound IC50 for human recombinant COX-2 using arachidonic acid as substrate preincubated with enzyme for 5 mins followed by substrate addition by colorimetric analysis
T3 sequence (whole entry): T2 sequence (P35354 whole entry)

[14] = test system: RAW264.7; test: Potency index, ratio of celecoxib IC50 to test compound IC50 for inhibition of LPS-induced NO production in mouse RAW264.7 cells preincubated for 2 hrs followed by LPS stimulation and measured after 20 hrs by DAF-FM based fluorescence analysis; format: functional; details: time 22 hrs
[15] = test system: RAW264.7; test: Potency index, ratio of diclofenac sodium IC50 to test compound IC50 for inhibition of LPS-induced NO production in mouse RAW264.7 cells preincubated for 2 hrs followed by LPS stimulation and measured after 20 hrs by DAF-FM based fluorescence analysis; format: functional; details: time 22 hrs
[16] = test system: RAW264.7; test: Cytotoxicity against mouse RAW264.7 cells assessed as reduction in cell viability by MTS assay; format: cell-based
How it was run: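 RAW 264.7 macrophage viability at the tested concentrations measured by MTS assay.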

[17] = test system: RAW264.7; test: Cytotoxicity against mouse RAW264.7 cells assessed as reduction in cell viability at 50 uM by MTS assay; format: cell-based; details: raw264.7, 50 µM
[18] = test system: RAW264.7; test: Potency index, ratio of celecoxib IC50 to test compound IC50 for inhibition of LPS-induced IL-6 production in mouse RAW264.7 cells preincubated for 2 hrs followed by LPS stimulation and measured after 20 hrs by ELISA; format: functional; details: time 22 hrs
[19] = test system: RAW264.7; test: Potency index, ratio of diclofenac sodium IC50 to test compound IC50 for inhibition of LPS-induced IL-6 production in mouse RAW264.7 cells preincubated for 2 hrs followed by LPS stimulation and measured after 20 hrs by ELISA; format: functional; details: time 22 hrs
[20] = test system: RAW264.7; test: Potency index, ratio of celecoxib IC50 to test compound IC50 for inhibition of LPS-induced TNFalpha production in mouse RAW264.7 cells preincubated for 2 hrs followed by LPS stimulation and measured after 20 hrs by ELISA; format: functional; details: time 22 hrs
[21] = test system: RAW264.7; test: Potency index, ratio of diclofenac sodium IC50 to test compound IC50 for inhibition of LPS-induced TNFalpha production in mouse RAW264.7 cells preincubated for 2 hrs followed by LPS stimulation and measured after 20 hrs by ELISA; format: functional; details: time 22 hrs

In the case of `COc1ccc(/C=C\C(=O)c2cc(-n3cc(CN4C(=O)C(=O)c5ccccc54)nn3)ccc2O)cc1`, the IC50 [1] is reported as 1.95 µM, the IC50 [2] is reported as 13.3 µM and the IC50 [3] is reported as 0.037 µM.
In the case of `COc1cc(Cc2n[nH]c(=S)n(/N=C/c3cc4ccc(OCc5ccccc5)cc4nc3Cl)c2=O)cc(OC)c1OC`, the IC50 [4] is reported as 7.7 µM, the IC50 [5] is reported as 0.12 µM and the Ratio IC50 [6] is reported as 64.2. It also gave an IC50 [7] of 3.39 µM, an IC50 [8] of 6.76 µM and an IC50 [9] of 4.36 µM. For the same compound, the IC50 [10] was 16 µM, the IC50 [11] was 6.11 µM and the IC50 [12] was 2.03 µM. The Ratio IC50 [13] was 7, the “Ratio IC50” value [14] was 3 and the “Ratio IC50” value [15] was 6. For the same compound, the Activity [16] was “Non-Toxic”, the Activity [17] was “Toxic” and the Ratio IC50 [18] was 1.8. For the same compound, the Ratio IC50 [19] was 2.1.
With `Cc1ccc2nc(O)c(/C=N/n3c(=S)[nH]nc(Cc4cccs4)c3=O)cc2c1` the IC50 [4] was 9 µM, the IC50 [5] was 0.11 µM and the Ratio IC50 [6] was 81.8. It also gave an IC50 [7] of 2.38 µM, an IC50 [8] of 36.8 µM and an IC50 [9] of 10.9 µM. It also gave an IC50 [10] of 3.4 µM, an IC50 [11] of 11.8 µM and an IC50 [12] of 7.13 µM. For the same compound, the Ratio IC50 [13] was 7.6 and the Activity [16] was “Non-Toxic”.
For `COc1cc(Cc2n[nH]c(=S)n(/N=C/c3cc4cccc(C)c4nc3Cl)c2=O)cc(OC)c1OC`, the IC50 [4] was 8.3 µM, the IC50 [5] was 0.16 µM and the Ratio IC50 [6] was 51.9. The IC50 [7] was 1.86 µM, the IC50 [8] was 25.8 µM and the IC50 [10] was 0.4 µM. The IC50 [11] was 3.99 µM, the IC50 [12] was 1.46 µM and the Ratio IC50 [13] was 5.3. The Activity [16] was “Non-Toxic”, the “Ratio IC50” value [20] was 25 and the “Ratio IC50” value [21] was 25. For the same compound, the Ratio IC50 [18] was 2.8 and the Ratio IC50 [19] was 3.2.
For `CC(C)Oc1ccc2nc(O)c(/C=N/n3c(=S)[nH]nc(Cc4ccccc4)c3=O)cc2c1`, the IC50 [4] was 6.6 µM, the IC50 [5] was 0.32 µM and the Ratio IC50 [6] was 20.6. For the same compound, the IC50 [7] was 3.49 µM, the IC50 [8] was > 50 µM and the IC50 [9] was 1.91 µM. The IC50 [10] was 34.6 µM, the IC50 [11] was 12.9 µM and the IC50 [12] was 0.42 µM. The Ratio IC50 [13] was 2.6 and the Activity [16] was “Non-Toxic”.
`COc1ccc2cc(/C=N/n3c(=S)[nH]nc(Cc4ccccc4)c3=O)c(O)nc2c1` showed an IC50 [4] of 10.2 µM, an IC50 [5] of 0.073 µM and a Ratio IC50 [6] of 140. The IC50 [7] was 2.32 µM, the IC50 [8] was 16.1 µM and the IC50 [9] was 3.78 µM. For the same compound, the IC50 [10] was 8.41 µM, the IC50 [11] was 7.36 µM and the IC50 [12] was 3.6 µM. For the same compound, the Ratio IC50 [13] was 11.5, the Activity [16] was “Non-Toxic” and the Activity [17] was “Toxic”. The “Ratio IC50” value [18] was 1.5.
With `COc1ccc2nc(O)c(/C=N/n3c(=S)[nH]nc(Cc4ccccc4)c3=O)cc2c1` the IC50 [4] was 10.5 µM, the IC50 [5] was 0.068 µM and the Ratio IC50 [6] was 154. The IC50 [7] was 1.97 µM, the IC50 [8] was 6.93 µM and the IC50 [9] was 3.95 µM. For the same compound, the IC50 [10] was > 50 µM, the IC50 [11] was 5.98 µM and the IC50 [12] was 3.91 µM. For the same compound, the Ratio IC50 [13] was 12.4, the “Ratio IC50” value [14] was 3 and the “Ratio IC50” value [15] was 6. For the same compound, the Activity [16] was “Non-Toxic”, the Ratio IC50 [18] was 1.9 and the Ratio IC50 [19] was 2.2.
Compound `O=C1N/C(=N\c2nnc(-c3ccc(O)cc3)s2)S/C1=C\c1ccccc1` has an IC50 [1] of 5.74 µM, an IC50 [2] of 4.66 µM and an IC50 [3] of 0.085 µM.
